Measurements taken from ChEMBL document CHEMBL4513216, “Probing the Open Global Health Chemical Diversity Library for Multistage-Active Starting Points for Next-Generation Antimalarials” (ACS Infect Dis, 2020).

Test: Toxicity liver stage against HepG2, at 10uM
Type: cell-based
Design: test concentration 10 uM, cell line HepG2-A16-CD81EGFP
Details: human, HepG2-A16-CD81EGFP cells; read-out: INHIBITION
Method in brief: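 Uninfected HepG2-A16-CD81EGFP cells, 3 × 10^3 per well, 1536-well, plated on prespotted compound at 10 μM final, parasite-free screening media added to match infected plates; puromycin 10 μM positive, DMSO 0.5% negative; run in parallel with 48 h PbLuc assay at 37 °C, 5% CO2; viability by CellTiter-Glo luminescence, normalized to controls.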

Row | SMILES | cytotoxicity at 10 µM
1 | COC(=O)c1ccccc1NC(=O)c1c(C)cn(C)c1CC(=O)O | -6.14%
2 | CCc1c(C)sc2nc3n(CC(N)=O)nc(SC)n3c(=O)c12 | -0.817%
3 | O=C1CC(c2cccnc2)c2c(c(C(=O)O)cn2-c2ccccc2F)N1 (stereo unspecified) | 1.85%
4 | Cc1cc(C)n(-c2ccnc(N3CCC(C(=O)N4CCCC4)CC3)n2)n1 | -9.87%
5 | COCC(=O)N1Cc2nccn2CC(Cn2ncccc2=O)C1 (stereo unspecified) | 5.23%
6 | Cc1cc2nc(SCC(=O)N3CCCC3)n(C)c(=O)c2[nH]1 | 11.1%
7 | CCOc1cc2c(cc1CCC(=O)O)CCC2 | -4.63%
8 | COc1cccc(C2CC(=O)Nc3nc(N4CCCCC4)sc32)c1OC (stereo unspecified) | 10.4%
9 | O=C(NCCN1CCCCC1)c1nc(-c2cccc3[nH]ccc23)no1 | 0.142%
10 | O=C1CC(c2ccsc2)c2c(n(C3CCOCC3)[nH]c2=O)N1 (stereo unspecified) | 0.847%
11 | CCc1cc(=O)[nH]c2nnc(SCC(=O)OC)n12 | -16.6%
12 | CCC1=N[C@@]2(CC[C@@H]3CN(C(=O)NC(C)C)C[C@@H]32)C(=O)N1C | -18%
13 | CCOc1ccc(N2CCCN=C2NC(=O)c2ccc(Cl)cc2)cc1 | 8.1%
14 | O=C(O)Cn1ccc2c(Cl)cccc21 | 0.308%
15 | Oc1cc(C2CCCCN2Cc2cccs2)nc(-c2ccncc2)n1 (stereo unspecified) | 7.78%
16 | COc1ccc(-c2cc3nc(CCNC(=O)CN(C)C)nn3cn2)cc1 | 1.98%
17 | Cc1cc(C)nc(Nc2cc(C)nc(C3CCN(C(=O)CO)C3)n2)n1 (stereo unspecified) | 5.34%
18 | COc1ccccc1-c1ccc(C2CCCN(C(C)=O)C2)nc1 (stereo unspecified) | -4.96%
19 | CNC(=O)C1CN(c2ncccn2)CCN1Cc1ccccc1 (stereo unspecified) | 14.3%
20 | Cc1nc(C(=O)N2CCC(c3cc(CCO)n(C)n3)C2)co1 (stereo unspecified) | -5.42%
21 | CC(C)c1nc(O)c2nnn(C[C@@H]3CCCN(Cc4cccs4)C3)c2n1 | 1.76%
22 | c1c[nH]c2nc(C3CCNC3)nc-2c1 (stereo unspecified) | 10.3%
23 | CC(C)N(C)CC(=O)NCc1ccccc1N1CCN(C)CC1 | -7.85%

Row | SMILES | cytotoxicity at 10 µM
24 | CC(C)C(C(=O)N(C)C)c1cccc(Cl)c1 (stereo unspecified) | 6.14%
25 | CCCS(=O)(=O)CC(=O)NC(C)c1cccc(-n2cccn2)c1 (stereo unspecified) | 6%
26 | Cc1nnc(NCCc2coc(-c3ccc(F)cc3)n2)c(C#N)c1C | -16.3%
27 | Cc1ncc(S(=O)(=O)Nc2ccnn2C(C)C)[nH]1 | 9.68%
28 | Cc1noc(C)c1C(=O)N1CCC(n2cccn2)CC1 | 3.82%
29 | Cc1cnn(CCNCc2c(C)nn(C)c2Cl)c1 | -15.3%
30 | N#Cc1c(F)cccc1Nc1cnn(CC(=O)N2CCOCC2)c1 | 2.2%
31 | c1cc(CCN2CCCC2CN2CCCCC2)ccn1 (stereo unspecified) | 0.295%
32 | NC(=O)CNC1(c2ccc(Br)cc2)CCOCC1 | -0.717%
33 | COc1cccc(C(O)CNC(=O)CC2CCCCC2)c1 (stereo unspecified) | -2.11%
34 | CC(=O)N1CCN(CC(=O)N2CCN(c3cccc(C)c3)CC2)CC1 | -3.83%
35 | CN(Cc1noc(C2CC2)n1)C1CCN(Cc2nc(C3CC3)no2)C1 (stereo unspecified) | -1.57%
36 | CC(C)(C(=O)NCC(=O)NC1CC1)c1ccccc1F | -4.9%
37 | CCCc1noc(CN(C)Cc2ccc3c(c2)OCO3)n1 | -11.1%
38 | CC(C)Nc1cccc(CNC(=O)N2CCC(N3CC=CC3)C2)c1 (stereo unspecified) | 2.01%
39 | Cn1ncnc1CNC1CCc2cc(Cl)ccc21 (stereo unspecified) | 9.57%
40 | CC(=O)Nc1cc2c(cc1C)OCO2 | 10.5%
41 | CC(C)(C)OC(=O)N1CCN(S(C)(=O)=O)C2(CCCCC2)C1 | 10.3%
42 | CC(C)NC(=O)[C@@H]1C[C@H]2OCC[C@H]2N(Cc2ccc3ccccc3n2)C1 | -66.8%
43 | Cc1ccsc1C(=O)N1CCc2ncnc(NC(C)C)c2CC1 | -79.3%
44 | O=C(NCC1CC1)C1CN(C(=O)Nc2ccccc2)CC12CCOCC2 (stereo unspecified) | -82.6%
45 | CS(=O)(=O)N1CC[C@@H]2[C@@H](CCC(=O)N2CCC2=CCCCC2)C1 | -5.64%
46 | Cc1cccc(CN2CCN(C(=O)c3cnc(C)[nH]c3=O)CC2)c1 | -3.32%

Row | SMILES | cytotoxicity at 10 µM
47 | OCc1ccc(-c2nccn2CCc2nc3c(s2)CCCC3)o1 | 4.71%
48 | CCN1CCC(N2C[C@H]3OC(=O)N(CCc4cccc(Cl)c4)[C@H]3C2)CC1 | -5.4%
49 | Cc1ccc(C)c2c(=O)cc(CN3CC[C@@H](N)[C@H](O)C3)[nH]c12 | 8.24%
50 | CSCCN1CCN(c2nc(N)ncc2C)CC1 | 1.54%
51 | COCCN(C)C[C@@H]1CN(C(=O)c2ccc(SC)cc2)C[C@@H]1CO | 4.44%
52 | c1cncc(-c2noc(CCNc3ncnc4c3CCNCC4)n2)c1 | 3.38%
53 | CC(=O)N1C[C@H](NC(=O)c2ccnc(N)c2)[C@@H](C(C)C)C1 | 8.64%
54 | Cc1cc(C)cc(-c2cc(C3CCOC3)c(C#N)c(N)n2)c1 (stereo unspecified) | 1.44%
55 | CCCN1CCC(NN2CCN(C)CC2)CC1 | -2.38%
56 | CC(C)CCN1CC2(CCCN(C(=O)CNC(=O)N(C)C)C2)CCC1=O (stereo unspecified) | 9.94%
57 | Cc1nc2c(N(CCC(N)=O)CCc3ccccc3)ncnc2o1 | 4.6%
58 | CN(Cc1cc[nH]n1)C(=O)c1cn(Cc2c(F)cccc2F)nn1 | 7.29%
59 | Cc1ccc(O)c(C(=O)N2C[C@@H](C(=O)O)[C@H](c3ccccc3)C2)c1 | 0.00559%
60 | CN(C)CCN(CC1CCCO1)S(=O)(=O)NCc1ccccc1 (stereo unspecified) | 0.666%
61 | COc1ccc(-n2c(CO)nc3ccccc32)cc1CO | 1.78%
62 | COc1ccc(CN(Cc2cnn(C)c2)CC(C)C)cn1 | -18.4%
63 | Cc1cc(C)n2nc(C(=O)N3CCCC4(CCOC4)C3)cc2n1 (stereo unspecified) | 7.73%
64 | Cc1ccc(C(C(=O)N2CC(c3ccccn3)C2)N(C)C)cc1 (stereo unspecified) | -9.82%
65 | CCNc1ncc(C(=O)NCCCc2ccncc2)cn1 | 0.562%
66 | Cc1ccc(Oc2ncccc2CNC(=O)NC2CCCCC2)cn1 | -3.01%
67 | CC(C)C(=O)N1CCN(C(=O)c2cc(C(C)C)no2)[C@H]2CS(=O)(=O)C[C@H]21 | -9.43%
68 | CN1CCC(C2CCN(Cc3cccc(-n4cccn4)c3)CC2)C1 (stereo unspecified) | -6.15%
69 | CCOc1ccccc1-c1cc2c(cc1C(N)=O)OCO2 | 5.05%

Row | SMILES | cytotoxicity at 10 µM
70 | CCC(=O)N1CCN(Cc2cc(-c3ccncc3)nn2C)CC1 | 4.24%
71 | Cc1cc(C)n(CC2CN(CC(=O)NCc3cccs3)CCO2)n1 (stereo unspecified) | -9.89%
72 | COc1cc(CNCc2ccnc(N3CCOCC3)c2)cc(OC)c1 | 6.1%
73 | CCS(=O)(=O)N(C)CCCNCc1c(C)nn(C)c1N(C)C | -8.72%
74 | CC(Cn1ccnc1)NC(=O)C1(c2cccc(Cl)c2)CC1 (stereo unspecified) | -19.3%
75 | CC(C)c1nc(CN2CCCC2c2cnn(C)c2)cs1 (stereo unspecified) | 0.0791%
76 | Cc1ccc(-c2nnc(CN3CCOC(Cn4cncn4)C3)o2)cc1 (stereo unspecified) | -10.2%
77 | CCc1nc(CN(C(C)=O)C2CCN(CCc3ccccc3)C2)no1 (stereo unspecified) | -2.18%
78 | CN(CCC(=O)N1CCc2sccc2C1)Cc1cnn(C)c1 | -18.6%
79 | CN(CCC(=O)N1CCc2sccc2C1)Cc1cc(Br)cs1 | -14.8%
80 | Cc1noc(C)c1CC(=O)N1CCc2sccc2C1 | -18.4%
81 | COc1ccc(C)cc1C(C)NC(=O)CCn1cncn1 (stereo unspecified) | -7.82%
82 | O=C(NCCN1C(=O)c2ccccc2C1=O)c1scnc1Cl | -12.3%
83 | Cc1ccc(C(=O)N2CCN(Cc3cccs3)CC2)n1C | -5.37%
84 | Cc1cc(C)n(CC2CCCN2C(=O)c2ccc3nnc(C)n3c2)n1 (stereo unspecified) | -3.6%
85 | COc1ccc(N2CCN(C(=O)NC(C)c3nncn3C)CC2)cc1 (stereo unspecified) | -7.12%
86 | Cc1cc(NC(=O)CN2CCCC2c2noc(C3CC3)n2)n(C)n1 (stereo unspecified) | -1.16%
87 | COc1cc(C(=O)N2CCCC(n3ccnc3)C2)cc2c1OCCO2 (stereo unspecified) | -5.28%
88 | CC(=O)Nc1nc(C(=O)NCc2ccc(N3CCOCC3)nc2)cs1 | -14%
89 | COc1c(CNCc2ccnc(N3CCOCC3)c2)c(C)nn1C | -1.82%
90 | O=C(CN1CCCC1c1cccs1)N1CCc2sccc2C1 (stereo unspecified) | -17%
91 | COc1ccc(CNC(=O)Nc2cccnc2N2CCCC2)cc1 | -21.5%
92 | COc1cc(C)nc(N2CCN(C(=O)c3cc(C)no3)CC2)n1 | -30.4%

Row | SMILES | cytotoxicity at 10 µM
93 | O=C(c1ccc(OCC2CC2)nc1)N1CCCC(n2ccnc2)C1 (stereo unspecified) | -9.16%
94 | CCCNC(=O)CCC(=O)Nc1ccc(-n2cncn2)c(F)c1 | 1.94%
95 | Cc1cnn(CCNCc2nc(COc3ccc(F)cc3)no2)c1 | -5.61%
96 | Cc1nc(C2CCCN2CC(=O)N2CCCc3ccccc32)no1 (stereo unspecified) | -8.7%
97 | O=C(NCc1ccccn1)N(Cc1ccc(F)cc1F)C1CC1 | -17.5%
98 | N#Cc1ccccc1N1CCCN(C(=O)CCn2cccn2)CC1 | -13.1%
99 | Cc1noc(C2CCN(Cc3cc(=O)n(C)c(=O)n3C)CC2)n1 | -2.57%
100 | Cc1ccsc1CNc1cc(N2CCCC2CO)ncn1 (stereo unspecified) | -2.45%
101 | Cc1nc(CN2CCCC(N(C)Cc3nnsc3Cl)C2)no1 (stereo unspecified) | -4.36%
102 | Cn1ccnc1Sc1ccc(N)cn1 | 3.08%
103 | CC(=O)Nc1ccc(Oc2cc(C)nc(C3CCNCC3)c2)cc1 | 2.69%
104 | Cc1ccc(CN(Cc2c[nH]cn2)C2CC(C)(C)NC(C)(C)C2)o1 | -0.105%
105 | O=C([C@H]1C[C@H]2OCC[C@H]2N(Cc2ccoc2)C1)N1CCCO1 | -69.8%
106 | NCC(=O)N1CCC(c2ccnc(Nc3cc(C(F)(F)F)ccn3)n2)C1 (stereo unspecified) | 9.83%
107 | Cc1nc(CN2C(=O)CCC23CCN(Cc2ccccn2)CC3)cs1 | -2.71%
108 | CN1CCN(CC2CN(CC3CC3)Cc3nccn3C2)CC1 (stereo unspecified) | -76.1%
109 | CC(=O)N1CCO[C@H]2[C@H](OCCCn3cccn3)CC[C@@H]21 | 7.16%
110 | COc1cccc(-c2n[nH]cc2CNC2CCC(O)CC2)c1 (stereo unspecified) | -0.874%
111 | CCS(=O)(=O)N1CCC2(CN(c3cccc(F)c3)C(=O)CN2C)C1 (stereo unspecified) | -74.4%
